Assay results: ChEMBL document CHEMBL3297658, “Potent fluorinated agelastatin analogues for chronic lymphocytic leukemia: design, synthesis, and pharmacokinetic studies” (J Med Chem, 2014); call rule not given here
Values after ≈ are worked out from the molar mass of the structure shown.

Tests used:
[1] = Antitumor activity against human JVM2 cells assessed as cell viability after 48 hrs by FACS analysis; type: functional, cell-based; conditions: JVM-2, 48 h
Summary of the method: (§1)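 Primary CLL patient cells or JVM-2 line cultured 48 h (37 °C, 5% CO2) in RPMI + 10% FBS with graded compound. Stained 30 min at 37 °C with 40 nM DiOC6 and 10 μg/mL PI, then flow cytometry (525 nm DiOC6, 600 nm PI). Viability = % DiOC6+/PI− relative to untreated or vehicle control. EC50 and SE fitted from dose–response curves.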

HeLa = test: Antitumor activity against human HeLa cells assessed as cell viability by MTT assay; type: functional, cell-based
Summary of the method: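 Adherent HeLa cells exposed to compound, then medium replaced with 0.5 mg/mL MTT in phenol-red-free RPMI and incubated overnight at 37 °C. Lysed with 15% SDS/0.015 M HCl and OD read at 570 nm once formazan dissolved. EC50 and SE derived from dose–response curves.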

[2] = Antitumor activity against CLL2 cells isolated from CLL patient assessed as cell viability after 48 hrs by FACS analysis; type: functional, cell-based, Homo sapiens; summary of the method: as §1
[3] = Antitumor activity against CLL1 cells isolated from CLL patient assessed as cell viability after 48 hrs by FACS analysis; type: functional, cell-based; conditions: Homo sapiens; summary of the method: as §1
[4] = Tmax in BALB/c mouse plasma at 5 mg/kg, ip administered as single dose by LC/MS analysis; type: ADME, organism-based; design: dose 5 mg/kg, route intraperitoneal
Summary of the method: (§2)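 Female BALB/c mice dosed at 6 weeks of age with a single intraperitoneal dose of 2.5 or 5.0 mg/kg, n = 4. Tail-vein blood taken at set times and stored at -80 °C. Samples precipitated with CH3CN, spun at 3000g for 10 min, concentrated, reconstituted in 1:1 CH3CN/H2O and quantified by LCMS. PK parameters derived from the concentration–time curves.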

[5] = Cmax in BALB/c mouse plasma at 2.5 mg/kg, iv administered as single dose by LC/MS analysis; type: ADME, organism-based; design: dose 2.5 mg/kg, route intravenous
Summary of the method: (§3)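 Female BALB/c mice given a single 2.5 mg/kg dose intravenously (IP arm run in parallel). Plasma concentration–time course followed by LCMS. AUC, Cmax, Tmax and t1/2 calculated from the curves.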

[6] = Half life in BALB/c mouse plasma at 2.5 mg/kg, iv administered as single dose by LC/MS analysis; type: ADME, organism-based; design: dose 2.5 mg/kg, route intravenous; summary of the method: as §3
Plasma = test: Protein binding in BALB/c mouse plasma at 50 uM after 1 to 24 hrs by LC-MS method; type: ADME, cell-free
Summary of the method: (§4)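 Compound added to pooled female BALB/c mouse plasma or serum, or to human AB serum, at 50 μM final (1% DMSO) and incubated at 37 °C with gentle agitation. Aliquots taken at 0, 0.5, 1, 2, 8, 18 and 24 h, proteins precipitated with CH3CN, spun at 3000g for 10 min, supernatant analysed by LCMS. Run in triplicate.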

Serum [7] = test: Protein binding in human AB serum at 50 uM after 1 to 24 hrs by LC-MS method; type: ADME; summary of the method: as §4
[8] = Antitumor activity against CLL4 cells isolated from CLL patient assessed as cell viability after 48 hrs by FACS analysis; type: functional, cell-based; conditions: Homo sapiens; summary of the method: as §1
[9] = AUC in BALB/c mouse plasma at 2.5 mg/kg, ip administered as single dose by LC/MS analysis; type: ADME, organism-based; design: dose 2.5 mg/kg, route intraperitoneal; summary of the method: as §2
[10] = Cytotoxicity against human CLL cells; type: functional, cell-based
Summary of the method: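 Primary patient CLL cells cultured 48 h (37 °C, 5% CO2) in RPMI with 10% FBS and test compound. Viability taken as the DiOC6+/PI− fraction relative to untreated or vehicle control. EC50 with SE from dose–response curves.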

[11] = Drug recovery in BALB/c mouse plasma at 50 uM after 24 hrs by LC-MS method; type: ADME, cell-free; conditions: read-out: Drug recovery; summary of the method: as §4
[12] = Drug recovery in human AB serum at 50 uM after 24 hrs by LC-MS method; type: ADME, cell-free; conditions: read-out: Drug recovery; summary of the method: as §4
[13] = Tmax in BALB/c mouse plasma at 2.5 mg/kg, iv administered as single dose by LC/MS analysis; type: ADME, organism-based; design: dose 2.5 mg/kg, route intravenous; summary of the method: as §3
Liver [14] = test: Metabolic stability in mouse liver microsomes containing glucuronidase; type: ADME
Liver microsome = test: Metabolic stability in human liver microsomes at 100 uM measured after 1 hr by LC/MS analysis in presence of 1 mM NADPH; type: ADME
Summary of the method: (§5)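 Microsomes (final protein 5 mg/mL, mouse or human) in 0.1 M sodium phosphate pH 7.4 with compound at 100 μM final (DMSO <1%). Preincubated 5 min at 37 °C, started with NADPH (1 mM final), run 60 min at 37 °C with agitation. Stopped with MeOH and centrifuged; supernatant analysed by LCMS. Controls: zero time, no NADPH, heat-inactivated microsomes, and 7-ethoxycoumarin as CYP substrate.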

Liver [15] = test: Metabolic stability in human liver S9 fraction containing glucuronidase; type: ADME, subcellular
Serum [16] = test: Protein binding in BALB/c mouse serum at 50 uM after 1 to 24 hrs by LC-MS method; type: ADME; summary of the method: as §4
[17] = Drug recovery in BALB/c mouse serum at 50 uM after 24 hrs by LC-MS method; type: ADME, cell-free; conditions: read-out: Drug recovery; summary of the method: as §4
Mus musculus = test: Half life in BALB/c mouse plasma at 2.5 mg/kg, ip administered as single dose by LC/MS analysis; type: ADME, organism-based; design: dose 2.5 mg/kg, route intraperitoneal; conditions: in vivo; summary of the method: as §2
[18] = AUC in BALB/c mouse plasma at 2.5 mg/kg, iv administered as single dose by LC/MS analysis; type: ADME, organism-based; design: dose 2.5 mg/kg, route intravenous; summary of the method: as §3
Liver [19] = test: Metabolic stability in mouse liver microsomes at 100 uM measured after 1 hr by LC/MS analysis in presence of 1 mM NADPH; type: ADME; summary of the method: as §5
[20] = Cmax in BALB/c mouse plasma at 5 mg/kg, ip administered as single dose by LC/MS analysis; type: ADME, organism-based; design: dose 5 mg/kg, route intraperitoneal; summary of the method: as §2
[21] = Antitumor activity against CLL6 cells isolated from CLL patient assessed as cell viability after 48 hrs by FACS analysis; type: functional, cell-based; conditions: Homo sapiens, CLL6, 48 h; summary of the method: as §1
[22] = Antitumor activity against CLL3 cells isolated from CLL patient assessed as cell viability after 48 hrs by FACS analysis; type: functional, cell-based; conditions: Homo sapiens; summary of the method: as §1
[23] = Antitumor activity against CLL5 cells isolated from CLL patient assessed as cell viability after 48 hrs by FACS analysis; type: functional, cell-based; conditions: Homo sapiens; summary of the method: as §1
[24] = Cmax in BALB/c mouse plasma at 2.5 mg/kg, ip administered as single dose by LC/MS analysis; type: ADME, organism-based; design: dose 2.5 mg/kg, route intraperitoneal; summary of the method: as §2
KB = test: Cytotoxicity against human KB cells; type: functional, cell-based
[25] = AUC in BALB/c mouse plasma at 5 mg/kg, ip administered as single dose by LC/MS analysis; type: ADME, organism-based; design: dose 5 mg/kg, route intraperitoneal; summary of the method: as §2
[26] = Half life in BALB/c mouse plasma at 5 mg/kg, ip administered as single dose by LC/MS analysis; type: ADME, organism-based; design: dose 5 mg/kg, route intraperitoneal; summary of the method: as §2
[27] = Tmax in BALB/c mouse plasma at 2.5 mg/kg, ip administered as single dose by LC/MS analysis; type: ADME, organism-based; design: dose 2.5 mg/kg, route intraperitoneal; summary of the method: as §2

Q: For `CN1C(=O)N[C@H]2[C@@H]3NC(=O)c4cc(C(F)(F)F)c(C(F)(F)F)n4[C@@H]3C[C@]21O`, which EC50 [1] is on record?
A: 41 µM

Q: What about the EC50 (HeLa) of the same compound?
A: 153 µM

Q: And the EC50 ([2]; Homo sapiens, CLL2, 48 h)?
A: 19.2 µM

Q: Which results are given for `CN1C(=O)N[C@H]2[C@@H]3NC(=O)c4cc(C(F)(F)F)cn4[C@@H]3C[C@]21O`?
A: EC50 [1]: 22.8 µM; EC50 [3]: 45.1 µM; EC50 (HeLa): 19.6 µM; EC50 ([2]; Homo sapiens, CLL2, 48 h): 4.68 µM

Q: For `CN1C(=O)N[C@H]2[C@@H]3NC(=O)c4ccc(C(F)F)n4[C@@H]3C[C@]21O`, which EC50 [1] is on record?
A: 4.66 µM

Q: What about the EC50 [3] of the same compound?
A: 13 µM

Q: What about the EC50 (HeLa) of the same compound?
A: 4.01 µM

Q: And the EC50 ([2]; Homo sapiens, CLL2, 48 h)?
A: 5.44 µM

Q: With `CN1C(=O)N[C@H]2[C@@H]3NC(=O)c4cc(I)c(Br)n4[C@@H]3C[C@]21O` as the compound, how does the EC50 [1] read?
A: 162 µM

Q: What about the EC50 [3] of the same compound?
A: 211 µM

Q: And the EC50 (HeLa)?
A: 86.7 µM

Q: What about the EC50 ([2]; Homo sapiens, CLL2, 48 h) of the same compound?
A: 48.2 µM

Q: For `CO[C@@]12C[C@@H]3[C@H]([C@@H]1N(C)C(=O)N2C)N(C)C(=O)c1ccc(Br)n13`, which EC50 [1] is on record?
A: 55.7 µM

Q: And the EC50 [3]?
A: 140 µM

Q: And the EC50 (HeLa)?
A: 59 µM

Q: What about the EC50 ([2]; Homo sapiens, CLL2, 48 h) of the same compound?
A: 47.7 µM

Q: What does the source list for `CN1C(=O)N[C@@]2(O)[C@@H]3NC(=O)c4ccc(Br)n4[C@@H]3C[C@@]12O`?
A: EC50 [1]: 4.07 µM; EC50 [3]: 84.6 µM; EC50 (HeLa): 7.63 µM; EC50 ([2]; Homo sapiens, CLL2, 48 h): 10 µM

Q: For `CN1C(=O)N[C@H]2[C@@H]3NC(=O)c4ccc(Br)n4[C@@H]3C[C@]21O` (stereo in doubt; 1a) [AGELASTATIN A], which Tmax [4] is on record?
A: 30 min

Q: What about the Cmax [5] of the same compound?
A: 4500 nM

Q: What about the half-life [6] of the same compound?
A: 4 min

Q: And the PPB (Plasma)?
A: Not Active

Q: What about the PB (Serum [7]) of the same compound?
A: Not Active

Q: What about the EC50 [1] of the same compound?
A: 0.28 µM

Q: What about the EC50 [8] of the same compound?
A: 0.37 µM

Q: And the AUC [9]?
A: 2.95 µM·h

Q: And the IC50 [10]?
A: 0.06 µM

Q: What about the remaining at 24 h, 50 µM [11] of the same compound?
A: 65%

Q: What about the EC50 [3] of the same compound?
A: 0.31 µM

Q: And the remaining at 24 h, 50 µM [12]?
A: 65%

Q: What about the Tmax [13] of the same compound?
A: 2 min

Q: And the Stability (Liver [14])?
A: Stable

Q: And the Stability (Liver microsome)?
A: Stable

Q: What about the Stability (Liver [15]) of the same compound?
A: Stable

Q: And the PB (Serum [16])?
A: Not Active

Q: And the remaining at 24 h, 50 µM [17]?
A: 65%

Q: What about the t1/2 (Mus musculus) of the same compound?
A: 60 min

Q: And the AUC [18]?
A: 1.74 µM·h

Q: And the Stability (Liver [19])?
A: Stable

Q: And the Cmax [20]?
A: 2300 nM

Q: What about the EC50 [21] of the same compound?
A: 1.15 µM

Q: And the EC50 [22]?
A: 0.24 µM

Q: And the EC50 (HeLa)?
A: 0.11 µM

Q: And the EC50 [23]?
A: 0.29 µM

Q: And the Cmax [24]?
A: 1280 nM

Q: What about the IC50 (KB) of the same compound?
A: 0.5 µg/mL (≈ 1.47 µM)

Q: And the AUC [25]?
A: 4.29 µM·h

Q: And the half-life [26]?
A: 60 min

Q: And the EC50 ([2]; cll2)?
A: 0.16 µM

Q: What about the Tmax [27] of the same compound?
A: 30 min

Q: With `CN1C(=O)N[C@H]2[C@@H]3NC(=O)c4ccc(Br)n4[C@@H]3C[C@]21O` (stereo in doubt; 3) [AGELASTATIN A] as the compound, how does the EC50 ([2]; cll2) read?
A: > 1 µM

Q: For `O=C1N[C@H]2[C@@H]3NC(=O)c4ccc(Br)n4[C@@H]3C[C@@]2(O)N1` [AGELASTATIN D], which EC50 [1] is on record?
A: 13.2 µM

Q: What about the EC50 [3] of the same compound?
A: 91.1 µM

Q: And the EC50 ([2]; Homo sapiens, CLL2, 48 h)?
A: 29 µM

Q: With `CCOc1ccc2ccc(=O)oc2c1` [ETHOXYCOUMARIN] as the compound, how does the Stability (Liver microsome) read?
A: Unstable

Q: What about the Stability (Liver [19]) of the same compound?
A: Unstable

Q: With `Nc1nc(F)nc2c1ncn2[C@@H]1O[C@H](CO)[C@@H](O)[C@@H]1O` [FLUDARABINE] as the compound, how does the EC50 [1] read?
A: 10.4 µM

Q: And the EC50 [8]?
A: 0.64 µM

Q: What about the EC50 [3] of the same compound?
A: 17.1 µM

Q: What about the EC50 [21] of the same compound?
A: 1.6 µM

Q: What about the EC50 [22] of the same compound?
A: 0.35 µM

Q: And the EC50 (HeLa)?
A: 16 µM

Q: And the EC50 [23]?
A: 0.16 µM

Q: And the EC50 ([2]; Homo sapiens, CLL2, 48 h)?
A: 2.66 µM
